Our source for the Activity, inhibition and IC50 values is ChEMBL document CHEMBL3400140, “Design, synthesis, and structure-activity relationships of 1-ethylpyrazole-3-carboxamide compounds as novel hypoxia-inducible factor (HIF)-1 inhibitors” (Bioorg Med Chem, 2015).

A word on the IC50: it is the point on the concentration scale where inhibition reaches its midpoint.

Calls of active or inactive are those of the source. No cut-off for these calls is given here.

For the first experiment, the system named is HT-1080. Kind of experiment: Effect on HIF-1beta gene expression in human HT1080 cells up to 100 uM after 4 hrs by real time PCR method.
Details: not given
Type of experiment: functional, cell-based. The method, boiled down: (§1)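 HT1080 cells treated 4 h with compound; mRNA of CAIX, HIF-1a and HIF-1b quantified by real-time PCR, normalized to 18S rRNA and expressed relative to DMSO-treated cells.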
On to `CCn1cc(NC(=O)c2ccc(Cn3nc(C)cc3C)o2)c(C(N)=O)n1`, for which the result was inactive.

The target in another experiment is T1, Hypoxia inducible factors; HIF-1-alpha, HIF-2-alpha (Homo sapiens, UniProt Q16665+Q99814). Put plainly: Inhibition of HIF1 in human HT1080 cells transfected with 5xHRE/pGL3/VEGF/E1b reporter plasmid pre-incubated for 1 hr followed by incubation under hypoxia conditions for 24 hrs by HRE-driven luciferase reporter gene assay. In kind it is cell-based. Particulars: HT-1080. Background: A reporter such as luciferase makes a cellular process visible.
For the compound `CCn1cc(NC(=O)c2ccc(Cn3nc(C)cc3C)o2)c(C(N)=O)n1`, the inhibition entry is “Dose-dependent effect”.

The experiment is the same for the next values; noted with them: ht-1080.
Compound `CCn1cc(NC(=O)c2ccc(Cn3nc(C)cc3C)o2)c(C(=O)NC)n1` showed an IC50 of 19.4 µM.

In turn, `CCn1cc(NC(=O)c2ccc(Cn3nc(C)c(Br)c3C)o2)c(C(N)=O)n1` registered an IC50 of 8.1 µM.

With `CCn1cc(NC(=O)c2ccc(Cn3cccn3)o2)c(C(N)=O)n1`, the IC50 turned out to be 81.8 µM.

The compound `CCn1cc(NC(=O)c2ccc(Cc3c(C)noc3C)o2)c(C(N)=O)n1` gave an IC50 above 100 µM.

In the case of `CCn1cc(NC(=O)c2ccc(Cn3nc(C)c(Cl)c3C)o2)c(C(N)=O)n1`, the IC50 stood at 8.7 µM.

Compound `CCn1ncc(NC(=O)c2ccc(Cn3nc(C)cc3C)o2)c1C(N)=O` yielded an IC50 above 100 µM.

In turn, `Cc1cc(C)n(Cc2ccc(C(=O)Nc3c[nH]nc3C(N)=O)o2)n1` returned an IC50 of 71.6 µM.

As to `CCn1cc(NC(=O)c2ccc(Cn3nc(C)cc3C)o2)c(C(N)=O)n1`, the concentration for half-maximal inhibition (IC50) was 19.1 µM.

With `Cc1cc(C)n(Cc2ccc(C(=O)Nc3cnn4c3C(=O)NCC4)o2)n1`, the IC50 was above 100 µM.

In the case of `CCn1cc(NC(=O)c2cccc(Cn3nc(C)cc3C)c2)c(C(N)=O)n1`, the IC50 turned out to be 72 µM.

On to `CCn1cc(NC(=O)c2ccc(Cn3nc(C)cc3C)o2)c(C(=O)N(C)C)n1`, for which the half-maximal inhibitory concentration (IC50) is above 100 µM.

`CCn1cc(NC(=O)c2ccc(Cn3nc(C)cc3C)s2)c(C(N)=O)n1`: the IC50 was above 100 µM.

Tested on in another experiment: not listed separately
Put plainly: Inhibition of cell proliferation of human HT1080 cells after 72 hrs by WST-8 dye based cell counting assay. In kind it is functional. The following applies: HT-1080, 72 h. An outline of the steps:
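HT1080 cells seeded at 1.0 × 10³/well and kept under hypoxia (1% O₂); growth read 72 h after compound addition with WST-8 reagent, absorbance at 450 nm.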
Background: Formazan colour is commonly taken as a measure of viable cells.
On to `CCn1cc(NC(=O)c2ccc(Cn3nc(C)cc3C)o2)c(C(=O)NC)n1`, for which inhibition was half-maximal at 18.1 µM (IC50).

In turn, `CCn1cc(NC(=O)c2ccc(Cn3nc(C)c(Br)c3C)o2)c(C(N)=O)n1` showed an IC50 of 7 µM.

Consider `CCn1cc(NC(=O)c2ccc(Cn3cccn3)o2)c(C(N)=O)n1`, for which 75.1 µM corresponded to half-maximal inhibition (IC50).

Turning to `CCn1cc(NC(=O)c2ccc(Cc3c(C)noc3C)o2)c(C(N)=O)n1`, the 50% inhibitory concentration (IC50) was above 100 µM.

The compound `CCn1cc(NC(=O)c2ccc(Cn3nc(C)c(Cl)c3C)o2)c(C(N)=O)n1` showed a concentration for half-maximal inhibition (IC50) of 7.4 µM.

On to `CCn1ncc(NC(=O)c2ccc(Cn3nc(C)cc3C)o2)c1C(N)=O`, for which the IC50 was above 100 µM.

Regarding `Cc1cc(C)n(Cc2ccc(C(=O)Nc3c[nH]nc3C(N)=O)o2)n1`, the midpoint of inhibition, the IC50, lay at 66.6 µM.

`CCn1cc(NC(=O)c2ccc(Cn3nc(C)cc3C)o2)c(C(N)=O)n1` came in with a half-maximal inhibitory concentration (IC50) of 15.1 µM.

On to `Cc1cc(C)n(Cc2ccc(C(=O)Nc3cnn4c3C(=O)NCC4)o2)n1`, for which the 50% inhibitory concentration (IC50) was above 100 µM.

With `CCn1cc(NC(=O)c2cccc(Cn3nc(C)cc3C)c2)c(C(N)=O)n1`, inhibition was half-maximal at 50.2 µM (IC50).

For the compound `CCn1cc(NC(=O)c2ccc(Cn3nc(C)cc3C)o2)c(C(=O)N(C)C)n1`, the 50% inhibitory concentration (IC50) was 75 µM.

The compound `CCn1cc(NC(=O)c2ccc(Cn3nc(C)cc3C)s2)c(C(N)=O)n1` showed a half-maximal inhibitory concentration (IC50) above 100 µM.

For a further experiment, the system named is HT-1080. Put plainly: Effect on HIF-1alpha gene expression in human HT1080 cells up to 100 uM after 4 hrs by real time PCR method. In kind it is functional, cell-based.
Details: not given
The method, boiled down:
as §1
For orientation: Real-time PCR tracks product formation cycle by cycle.
For `CCn1cc(NC(=O)c2ccc(Cn3nc(C)cc3C)o2)c(C(N)=O)n1`, the result was inactive.

A further experiment concerns the target T1, Hypoxia inducible factors; HIF-1-alpha, HIF-2-alpha. Put plainly: Inhibition of HIF1-mediated carbonic anhydrase 9 gene expression in human HT1080 cells at 100 uM after 16 hrs by real time PCR method. In kind it is cell-based. The following applies: HT-1080. An outline of the steps:
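HT1080 cells exposed to compounds at 100 µM for 16 h; CAIX mRNA measured by quantitative PCR normalized to 18S rRNA, expressed relative to the normoxic value.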
Regarding `CCn1cc(NC(=O)c2ccc(Cn3nc(C)c(Br)c3C)o2)c(C(N)=O)n1`, the inhibition result was “Active”.

In the case of `CCn1cc(NC(=O)c2ccc(Cn3nc(C)c(Cl)c3C)o2)c(C(N)=O)n1`, the inhibition result is “Active”.

Consider `CCn1ncc(NC(=O)c2ccc(Cn3nc(C)cc3C)o2)c1C(N)=O`, for which the inhibition result was “inactive”.

For another experiment the target is unchanged. Put plainly: Inhibition of HIF1-mediated carbonic anhydrase 9 gene expression in human HT1080 cells at 1 to 100 uM after 4 hrs by real time PCR method. In kind it is cell-based. Particulars: HT-1080. An outline of the steps:
as §1
For `CCn1cc(NC(=O)c2ccc(Cn3nc(C)cc3C)o2)c(C(N)=O)n1`, the inhibition result was “Dose-dependent effect”.

The subject of the next experiment is HT-1080. Kind of experiment: Inhibition of cell migration of scratched human HT1080 cells monolayers at 100 uM after 48 hrs by phase contrast microscopy based wound-healing assay. In kind it is functional.
Details: not given
As for `CCn1cc(NC(=O)c2ccc(Cn3nc(C)c(Br)c3C)o2)c(C(N)=O)n1`, the inhibition entry is “Active”.

In the case of `CCn1cc(NC(=O)c2ccc(Cn3nc(C)c(Cl)c3C)o2)c(C(N)=O)n1`, the inhibition result is “Active”.

With `CCn1cc(NC(=O)c2ccc(Cn3nc(C)cc3C)o2)c(C(N)=O)n1`, the inhibition result was “Active”.
